Bioassay records: PubChem, Broad Institute
Only a selection was taken, and hits are over-represented in it overall.
GSK3 alpha inh – inhibitors of human GSK-3 alpha kinase; P49840; ADP-Glo luminescence, 60 min; inhibition, % at 10 µM; 320,000 compounds, 0.1% hits;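 active = more than half of replicates show inhibition above 20%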;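 note: GST-tagged GSK-3 alpha with peptide substrate and 25 µM ATP; 0% = DMSO neutral wells and 100% = GW8510 positive control wells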
GSK3B inh – inhibitors of human GSK3beta kinase; P49841; AID 2097; activity score (negative = inhibition), % at 10 µM; GST-GSK3beta kinase, ADP-Glo luminescence, 60 min; active compounds read low; 300,000 compounds, 0.038% hits;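 active = more than half of replicate wells score below -50%, meaning over 50% inhibition versus plate controls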;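 note: 0% = median DMSO wells and -100% = median GW8510 positive control wells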
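test system = GST-tagged human GSK3beta kinase, cell-free | reagent = 25 µM ATP with peptide substrate | dosing = one dose of 10 µM per compound | schedule = 60 min reaction, RT | detection = luminescent ADP-Glo measurement of ADP formed | control set = DMSO neutral wells and GW8510 at 20 µM as positive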
DYRK1A inh – Dyrk1A (rat) kinase inhibition | 310,000 compounds, 0.43% hits | AID 504441 | inhibition, % at 12.5 µM | Q63470 | ADP-Glo luminescence, NFATc1 peptide; in the data active = inhibition above about 50%;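 note: plate controls were vehicle with enzyme for no effect and no enzyme for full effect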
STK33 inh – blocks human STK33 kinase activity; Q9BYT3; purified STK33, MBP phosphorylation, ADP-Glo luminescence; inhibition, % at 10 µM; 320,000 compounds, 0.073% hits;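 active = inhibition at or above 25%, using the most active replicate where run in duplicate; inactive = inhibition below 25%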
Target sequence (Q9BYT3 whole entry, looked up): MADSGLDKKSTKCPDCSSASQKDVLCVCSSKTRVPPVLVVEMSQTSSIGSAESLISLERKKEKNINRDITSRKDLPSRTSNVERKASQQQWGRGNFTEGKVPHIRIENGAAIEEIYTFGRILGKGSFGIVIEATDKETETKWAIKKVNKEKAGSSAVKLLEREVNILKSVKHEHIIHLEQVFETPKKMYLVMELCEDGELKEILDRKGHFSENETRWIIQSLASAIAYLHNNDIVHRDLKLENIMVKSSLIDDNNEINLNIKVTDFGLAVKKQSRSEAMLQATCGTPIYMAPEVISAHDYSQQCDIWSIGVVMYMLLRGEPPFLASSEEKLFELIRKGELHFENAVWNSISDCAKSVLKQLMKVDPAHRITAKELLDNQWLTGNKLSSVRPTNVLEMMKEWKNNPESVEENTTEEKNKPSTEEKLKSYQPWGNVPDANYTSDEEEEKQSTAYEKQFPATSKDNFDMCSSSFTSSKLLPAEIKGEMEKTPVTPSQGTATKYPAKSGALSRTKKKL
An asterisk follows results filed as active; · = no result given.

SMILES	GSK3 alpha inh	GSK3B inh	DYRK1A inh	STK33 inh
O=C(NCCc1ccccc1Cl)C1CCC(=O)N(C2CCCCCC2)C1 (stereo not drawn)	-0.8	-0.8	-1.9	0.3
Cc1ccccc1Nc1nnc(-c2ccc(C(=O)NCCO)cc2)c2ccccc12	0.0	-2.8	0.6	0.5
Cc1ncc(/C=C2\C(=O)Nc3ccccc32)[nH]1	7.1	0.1	·	76.0*
COc1ccc(C(=O)NNC(=O)c2ccccn2)cc1	45.2	-33.2	49.3	41.4*
COCCCNc1nc(N)c([N+](=O)[O-])c(N2CCCCCC2)n1	54.2*	0.2	19.7	0.2
CCOc1ncccc1C(=O)NCCCSc1ccccc1	-0.4	0.6	2.0	0.5
CCSc1ccc2nnc(-c3cccs3)n2n1	43.6	-52.8*	·	8.3
COCCCNc1nc(N)c([N+](=O)[O-])c(NC2CCCCC2)n1	59.6*	-21.8	3.0	1.9
Cc1ccc(S(=O)(=O)N[C@H](C(=O)N2CCC(C(=O)N[C@@H](CC(=O)O)C(=O)O)CC2)C(C)C)cc1	3.8	2.1	4.6	0.5
C=CCSc1nc2sc3c(c2c(=O)[nH]1)CC(C)(CC)OC3 (stereo not drawn)	-2.7	0.3	-1.7	-1.2
Nc1nonc1-n1nnc(C(=O)N/N=C/c2cccc(Cl)c2Cl)c1CN1CCCC1	21.9	·	-4.7	0.1
Nc1cccc(-c2c[nH]c3ncc(-c4cccnc4)cc23)c1	·	·	77.4*	·
COc1cc(C2C(C#N)=C(N)Oc3n[nH]c(-c4cccnc4)c32)cc(Br)c1O (stereo not drawn)	53.0*	-33.9	14.8	0.4
CC(=O)Nc1ccc(SCc2c(C)noc2C)cc1	0.5	2.5	2.7	-1.6
COc1cc(/C=C/C(=O)CC(=O)/C=C/c2ccc(O)c(OC)c2)ccc1O	-0.7	-1.8	24.7	63.9*
COc1cccc2c1cc1c(=O)n(CC(=O)NCCCN3CCN(C)CC3)nc(C)n12	0.5	-10.2	-4.7	3.2
CC(=O)c1cc(-c2ccc(F)cc2)n(CCC(=O)Nc2cc(C)[nH]n2)c1C	56.0*	1.3	4.8	0.5
Nc1nc(Nc2cccc(Cl)c2)nc(NCc2ccco2)c1[N+](=O)[O-]	10.7	-3.5	7.0	1.6
CCC(C)Nc1nc(N)c([N+](=O)[O-])c(Nc2ccccc2OC)n1 (stereo not drawn)	65.7*	-54.6*	39.3	0.8
Oc1[nH]c2ccc(Br)cc2c1N=NC(=S)Nc1ccc(F)cc1	-1.2	3.5	8.2	-1.0
COc1cc(/C=N/NC(=O)c2sc(N)c(C#N)c2C)ccc1O	64.9*	-45.1	3.3	8.8
O=C(O)c1ccc(NC2=C/C(=N/S(=O)(=O)c3ccccc3)c3ccccc3C2=O)cc1	·	·	80.0*	·
CCOC(=O)c1ccc2ncc(C(=O)OCC)c(NCCN3CCOCC3)c2c1	22.2	-21.5	19.0	2.2
N#C/C(=C(/O)c1ccco1)c1nc2ccccc2[nH]1	-2.3	-3.6	-0.7	28.6*
Cc1cnc(NC(=O)C2CC(=O)N(c3ccc4c(c3)OCCO4)C2)s1 (stereo not drawn)	50.1*	·	-2.0	-0.6
SMILES	GSK3 alpha inh	GSK3B inh	DYRK1A inh	STK33 inh
CCOCCCNC(=O)CN1CCN(Cc2ccc(Cl)cc2)C1=O	-2.0	4.9	-9.9	-1.6
O=C(Cc1ccccc1Cl)Nc1cccnc1	-2.6	1.5	-3.8	-0.5
CNC(=S)Nc1cccc(-c2cnc3ccccc3n2)c1	18.0	-1.3	28.5	25.7*
CCSc1nc(N2CCOCC2)c2c(c1C#N)CCCC2	6.0	-16.6	20.2	31.3*
Cc1ccc(CNC(=O)C2CCN(C(=O)Nc3ccccc3)CC2)cc1	-1.4	-4.3	-9.0	0.2
Cc1cccc(CSc2ccc3nnc(-c4cccs4)n3n2)c1	·	3.2	-0.9	-1.3
COc1ccc(OC)c(/C=C/C(=O)OCC(=O)Nc2nnc(-c3ccccc3)o2)c1	-5.5	·	3.5	-1.1
CCOc1ncccc1C(=O)OCC(=O)NCc1ccc(C(=O)OC)cc1	1.8	·	-1.7	0.2
Nc1ncc(-c2ccccc2)c(-c2ccc(O)cc2O)n1	59.9*	-35.3	37.7	15.9
O=C(CSc1ccc(-c2ccco2)nn1)Nc1ccccc1F	3.1	1.0	1.5	-2.2
O=C(O)c1ccc(Nc2nc(-c3cccnc3)nc3ccccc23)cc1	61.2*	2.3	·	7.4
CCOC(=O)C1=C(C)Nc2ncnn2C1c1cccs1 (stereo not drawn)	·	-14.2	7.2	0.2
COc1cc(/C=C/C(=O)O)ccc1O	1.6	-1.6	47.6	7.5
COc1ccc2occ(C(=O)c3cccs3)c2c1	58.7*	-41.4	38.5	3.7
COc1cc(N=Nc2cccc(S(N)(=O)=O)c2)c2ccccc2c1N	4.2	-3.5	58.5*	4.3
N#Cc1c(Cl)nc(-c2ccncc2)nc1-c1ccccc1	74.8*	-61.6*	-8.1	10.2
Nc1nonc1-n1nnc(C(=O)N/N=C/c2ccccc2F)c1CN1CCc2ccccc21	0.5	-50.0*	-2.7	0.8
COc1cc(C=C(C(C)=O)C(C)=O)ccc1O	-2.3	-3.3	0.3	0.5
COc1ccc(-c2ncncc2-c2ccc(OC)c(OC)c2)c(O)c1	51.9*	3.1	20.8	-0.1
CCCC1=C(C(=O)OCC)C(c2cccs2)n2ncnc2N1 (stereo not drawn)	61.2*	-42.0	-1.4	-0.6
CC[C@]12c3[nH]c4cc(-c5ccco5)ccc4c3CCN1C(=O)[C@@H](CC(=O)NCCCn1ccnc1)C[C@@H]2C(=O)N1CCN(C(=O)c2ccco2)CC1	·	·	-1.2	·
CC(Sc1ccc2nnc(-c3ccc(F)cc3)n2n1)C(=O)O (stereo not drawn)	51.4*	-38.1	49.3	6.3
CCn1c(SCC(=O)Nc2nc(C)cs2)nnc1-c1ccncc1	1.7	0.0	0.0	0.3
Nc1nc(NCCO)nc(N2CCCCCC2)c1[N+](=O)[O-]	53.6*	-17.1	14.3	1.8
COc1ccc(NC(=O)COC(=O)c2cc(=O)c3ccccc3o2)cc1OC	-0.9	·	0.7	-0.3
SMILES	GSK3 alpha inh	GSK3B inh	DYRK1A inh	STK33 inh
CC(C)N(C)C1=CC(=O)C(N(C)C(C)C)=CC1=O	·	·	-5.2	·
c1cncc(C2Nc3ccccc3-c3nc4ccccc4n32)c1 (stereo not drawn)	9.8	-1.2	25.6	39.4*
O=C(CSc1nc(N2CCCCC2)nc(N2CCCCC2)n1)c1ccccc1	0.5	2.5	5.1	28.3*
Cc1cc2nc(-c3ccc[nH]c3=O)[nH]c2cc1C	60.7*	-33.2	6.7	23.2
CC1CCc2c(sc3nn[nH]c(=O)c23)C1 (stereo not drawn)	52.2*	-28.0	31.2	2.7
CCOC(=O)C1=C(C)N(C[C@@H]2CC[C@@H](Cc3ccc(-c4ccccc4)cc3)O2)C(=O)NC1C1CC1 (stereo partly drawn)	·	·	1.0	·
